The results in this text go back to ChEMBL document CHEMBL1128172, “Structure-activity relationships of cyclic pentapeptide endothelin A receptor antagonists” (J Med Chem, 1995).

As usually defined, the pIC50 is the negative decadic logarithm of the IC50, by convention in mol/L.

Data set [1] addresses T1, Endothelin receptor type B (Homo sapiens, UniProt P24530).
T1 sequence (P24530 whole entry): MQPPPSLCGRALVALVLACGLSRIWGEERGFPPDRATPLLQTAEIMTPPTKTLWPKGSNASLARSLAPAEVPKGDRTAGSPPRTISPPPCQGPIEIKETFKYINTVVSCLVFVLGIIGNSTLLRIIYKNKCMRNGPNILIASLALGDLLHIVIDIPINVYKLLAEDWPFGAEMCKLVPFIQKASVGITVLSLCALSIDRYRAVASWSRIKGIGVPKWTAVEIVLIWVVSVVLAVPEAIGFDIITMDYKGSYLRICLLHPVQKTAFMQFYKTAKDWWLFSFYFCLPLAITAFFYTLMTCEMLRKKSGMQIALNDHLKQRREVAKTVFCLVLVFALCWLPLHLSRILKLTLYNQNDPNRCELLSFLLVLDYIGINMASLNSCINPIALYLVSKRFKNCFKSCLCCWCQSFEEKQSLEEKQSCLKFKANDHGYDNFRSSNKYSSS
Put plainly: Inhibitory effect against Human Endothelin B receptor.

For data set [2], the target named is T2, Endothelin receptor type B (Sus scrofa, UniProt P35463).
T2 sequence (P35463 whole entry): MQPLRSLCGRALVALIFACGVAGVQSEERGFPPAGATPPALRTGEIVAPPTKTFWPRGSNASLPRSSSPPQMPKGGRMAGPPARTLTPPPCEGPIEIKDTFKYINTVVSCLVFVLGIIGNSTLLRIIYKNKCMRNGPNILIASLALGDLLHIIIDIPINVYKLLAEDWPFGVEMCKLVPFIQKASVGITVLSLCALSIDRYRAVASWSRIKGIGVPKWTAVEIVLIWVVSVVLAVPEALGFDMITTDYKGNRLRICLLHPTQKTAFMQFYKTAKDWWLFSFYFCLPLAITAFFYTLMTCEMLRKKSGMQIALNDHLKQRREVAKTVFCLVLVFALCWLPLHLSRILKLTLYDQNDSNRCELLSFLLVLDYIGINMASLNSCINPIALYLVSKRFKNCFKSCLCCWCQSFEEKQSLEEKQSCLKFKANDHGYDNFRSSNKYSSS
Put plainly: Inhibitory effect against porcine Endothelin B receptor.

In data set [3] the target is T3, Endothelin-1 receptor (Homo sapiens, UniProt P25101).
T3 sequence (P25101 whole entry): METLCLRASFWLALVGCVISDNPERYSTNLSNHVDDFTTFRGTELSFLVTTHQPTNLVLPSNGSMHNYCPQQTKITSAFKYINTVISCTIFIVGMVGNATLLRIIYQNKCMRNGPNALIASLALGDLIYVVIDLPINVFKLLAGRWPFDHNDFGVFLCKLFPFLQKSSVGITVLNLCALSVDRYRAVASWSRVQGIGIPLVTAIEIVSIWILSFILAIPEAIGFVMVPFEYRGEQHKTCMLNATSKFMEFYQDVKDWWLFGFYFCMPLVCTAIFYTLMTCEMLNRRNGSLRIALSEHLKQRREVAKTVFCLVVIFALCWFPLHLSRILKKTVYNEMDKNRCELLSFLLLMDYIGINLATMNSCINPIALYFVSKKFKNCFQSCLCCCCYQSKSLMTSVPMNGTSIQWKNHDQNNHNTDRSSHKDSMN
Put plainly: Inhibitory effect against Human Endothelin A receptor. In outline: (§1)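 Competition binding of 12 pM [125I]ET-1 to membranes from human neuroblastoma SK-N-MC cells (ETA) or Girardi heart cells (ETB), with increasing test compound, in 50 mM Tris/HCl pH 7.4 with protease inhibitors, 1 mM EDTA and 0.3% BSA. Incubated 4 h at 25 °C, filtered, washed, gamma-counted. Nonspecific binding defined with 0.2 μM ET-1. Values are the average of two independent experiments.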

Data set [4] can be described thus: Solubility in saline. Conditions: for solubility: saline, read-out: S. The class given is physicochemical. The essentials: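 Measured on the sodium salts, dissolved in saline.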
The target of data set [5] is T4, Endothelin-1 receptor (Sus scrofa, UniProt Q29010).
T4 sequence (Q29010 whole entry): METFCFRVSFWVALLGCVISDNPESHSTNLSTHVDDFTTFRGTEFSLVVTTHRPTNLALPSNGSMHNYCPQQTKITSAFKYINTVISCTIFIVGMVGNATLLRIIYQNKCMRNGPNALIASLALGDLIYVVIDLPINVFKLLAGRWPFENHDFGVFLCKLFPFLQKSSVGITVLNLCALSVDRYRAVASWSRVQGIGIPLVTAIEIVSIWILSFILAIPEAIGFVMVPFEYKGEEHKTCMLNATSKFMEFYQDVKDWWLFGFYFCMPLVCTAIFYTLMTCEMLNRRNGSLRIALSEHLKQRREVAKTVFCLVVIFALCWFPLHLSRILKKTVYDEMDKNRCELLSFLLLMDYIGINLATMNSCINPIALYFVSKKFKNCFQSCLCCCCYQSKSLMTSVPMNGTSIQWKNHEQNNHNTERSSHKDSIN
Description: Inhibitory effect against porcine Endothelin A receptor. In outline:
(§2)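 [125I]ET-1 displacement from porcine aortic smooth muscle membranes, which are rich in ETA receptors. The IC50 is taken at the high-affinity sites and averaged over more than three independent experiments. The protocol follows an earlier report.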

The next data set is filed under the species Sus scrofa. Put plainly: Anti vasoconstriction activity was evaluated in isolated porcine coronary arteries. The format is functional. To be noted: read-out: pA2 (converted).
The target of data set [6] is T4, Endothelin-1 receptor. Put plainly: The compound was tested for binding inhibitory activity against Endothelin A receptor from porcine aortic smooth muscle membranes.
Data set [7] has as its target T4, Endothelin-1 receptor. Description: Inhibitory effect against porcine ET-A receptor. In outline:
as §2

The target of data set [8] is T3, Endothelin-1 receptor. Put plainly: Inhibitory effect against Human ET-A receptor. The essentials:
as §1

pIC50: −log10 of the molar value. ≈ marks a conversion by molar mass, not a printed value. Where a SMILES comes first, the peptide text is derived from it. A value given as a limit tells only on which side of the number the result lay.

For the compound `CC(C)C[C@@H]1NC(=O)[C@@H](C(C)C)NC(=O)[C@@H]2CCCN2C(=O)[C@@H](CS(=O)(=O)O)NC(=O)[C@@H](Cc2c[nH]c3ccccc23)NC1=O` (single isomer, unassigned), the pIC50 in data set [1] was less than 4.00; in data set [2], 4.52; on Endothelin-1 receptor [3], 7.52; at Endothelin-1 receptor [5], 7.68. In data set [4], the solubility was greater than 10000 µg/mL. Moreover, the Kb in the data set filed under Sus scrofa is 39.8 nM. For the same compound, the IC50 max at Endothelin-1 receptor [6] is 21 nM.

For the compound `CC[C@H](C)[C@H]1NC(=O)[C@H](C)NC(=O)[C@@H](CCC(=O)O)NC(=O)[C@@H](Cc2c[nH]c3ccccc23)NC(=O)[C@H](CC(C)C)NC1=O` (HELM PEPTIDE1{A.[CC[C@H](C)[C@@H](N[*:1])C(=O)[*:2]].L.[dW].[dE]}$PEPTIDE1,PEPTIDE1,1:R1-5:R2$$$V2.0), the pIC50 in [1] is less than 4.00; in data set [2], less than 4.00; against Endothelin-1 receptor [3] it was 6.23; against Endothelin-1 receptor [5] it was 5.85. Further, the solubility in data set [4] was determined as 210 µg/mL (≈ 0.343 mM). For the same compound, the IC50 max on Endothelin-1 receptor [6] is 1400 nM.

Take `CC(C)C[C@@H]1NC(=O)[C@@H](c2cccs2)NC(=O)[C@@H]2CCCN2C(=O)[C@@H](CC(=O)O)NC(=O)[C@@H](Cc2c[nH]c3ccccc23)NC1=O` (single isomer, unassigned): the pIC50 was 4.26 in [1], 4.72 in [2], 8.52 against Endothelin-1 receptor [7] and 8.92 at Endothelin-1 receptor [8]. The solubility in data set [4] was 4000 µg/mL (≈ 6.15 mM). Also, in the data set filed under Sus scrofa, the Kb is 7.94 nM. This compound showed an IC50 max on Endothelin-1 receptor [6] of 3 nM.

`CC(C)C[C@@H]1NC(=O)[C@@H](C(C)C)NC(=O)[C@@H]2CCCN2C(=O)[C@@H](CC(=O)O)NC(=O)[C@@H](Cc2c[nH]c3ccccc23)NC1=O` (single isomer, unassigned) had a pIC50 at Endothelin-1 receptor [3] of 8.08. The S in data set [4] (buffer) was greater than 1000 mg/mL. In addition, the Kb in the data set filed under Sus scrofa is 39.8 nM. The same compound displayed an IC50 max at Endothelin-1 receptor [6] of 22 nM.

With `CC(C)C[C@@H]1NC(=O)[C@@H](C(C)C)NC(=O)[C@@H]2CSCN2C(=O)[C@@H](CC(=O)O)NC(=O)[C@@H](Cc2c[nH]c3ccccc23)NC1=O` (single isomer, unassigned), the IC50 max on Endothelin-1 receptor [6] worked out at 20 nM.

As for `CC(C)[C@H]1NC(=O)[C@H](C)NC(=O)[C@@H](CC(=O)O)NC(=O)[C@@H](Cc2c[nH]c3ccccc23)NC(=O)[C@H](CC2CCCCC2)NC1=O` (single isomer, unassigned), at Endothelin-1 receptor [6], the IC50 max is 5600 nM.

With `CC(C)C[C@@H]1NC(=O)[C@@H](C(C)C)NC(=O)[C@@H]2CCCN2C(=O)[C@@H](CCC(=O)O)NC(=O)[C@@H](Cc2c[nH]c3ccccc23)NC1=O` (single isomer, unassigned), the IC50 max on Endothelin-1 receptor [6] amounted to 410 nM.

As to `CC(C)C[C@@H]1NC(=O)[C@@H](C2CCCC2)NC(=O)[C@@H]2CCCN2C(=O)[C@@H](CC(=O)O)NC(=O)[C@@H](Cc2c[nH]c3ccccc23)NC1=O` (single isomer, unassigned), the pIC50 is 4.68 in [1], 5.32 in data set [2], 8.40 at Endothelin-1 receptor [7] and 8.47 against Endothelin-1 receptor [8]. For the same compound, the solubility in [4] is greater than 100000 µg/mL. Besides, the Kb in the data set listed under Sus scrofa is 31.6 nM. Also, at Endothelin-1 receptor [6], the IC50 max was determined as 4 nM.

For `CC(C)C[C@@H]1NC(=O)[C@@H](C(C)C)NC(=O)[C@H](Cc2cnc[nH]2)NC(=O)[C@@H](CC(=O)O)NC(=O)[C@@H](Cc2c[nH]c3ccccc23)NC1=O` (single isomer, unassigned), the IC50 max at Endothelin-1 receptor [6] came to 240 nM.

`CC(C)C[C@@H]1NC(=O)[C@@H](C(C)C)NC(=O)[C@H]([C@@H](C)O)NC(=O)[C@@H](CC(=O)O)NC(=O)[C@@H](Cc2c[nH]c3ccccc23)NC1=O` (stereo in doubt) registered an IC50 max on Endothelin-1 receptor [6] of 270 nM.

For `CC(C)C[C@@H]1NC(=O)[C@@H](CC(=O)O)NC(=O)[C@H](CO)NC(=O)[C@@H](CC(=O)O)NC(=O)[C@@H](Cc2c[nH]c3ccccc23)NC1=O` (single isomer, unassigned), the IC50 max at Endothelin-1 receptor [6] is given as greater than 100000 nM.

`CC(C)C[C@@H]1NC(=O)[C@@H](C(C)C)NC(=O)[C@H](C)NC(=O)[C@@H](CCC(=O)O)NC(=O)[C@@H](Cc2c[nH]c3ccccc23)NC1=O` (single isomer, unassigned): the IC50 max on Endothelin-1 receptor [6] was determined as 3000 nM.

The compound `CC(C)C[C@@H]1NC(=O)[C@@H](C)NC(=O)[C@@H]2CCCN2C(=O)[C@@H](CC(=O)O)NC(=O)[C@@H](Cc2c[nH]c3ccccc23)NC1=O` (single isomer, unassigned) had an IC50 max at Endothelin-1 receptor [6] of 260 nM.

On Endothelin-1 receptor [6], `CC(C)C[C@@H]1NC(=O)[C@@H](C(C)C)NC(=O)[C@H](CCCCN)NC(=O)[C@@H](CC(=O)O)NC(=O)[C@@H](Cc2c[nH]c3ccccc23)NC1=O` (single isomer, unassigned) registered an IC50 max of 200 nM.

On to `CC(C)C[C@@H]1NC(=O)[C@@H](C(C)C)NC(=O)[C@H](CCCN)NC(=O)[C@@H](CC(=O)O)NC(=O)[C@@H](Cc2c[nH]c3ccccc23)NC1=O` (single isomer, unassigned), for which the IC50 max at Endothelin-1 receptor [6] is reported as 250 nM.

Compound `CC(C)C[C@@H]1NC(=O)[C@@H](C(C)C)NC(=O)[C@H](CCC(=O)O)NC(=O)[C@@H](CC(=O)O)NC(=O)[C@@H](Cc2c[nH]c3ccccc23)NC1=O` (single isomer, unassigned) came in with an IC50 max on Endothelin-1 receptor [6] of 140 nM.

At Endothelin-1 receptor [6], `CC(C)C[C@@H]1NC(=O)[C@@H](C(C)C)NC(=O)[C@H](CS)NC(=O)[C@@H](CC(=O)O)NC(=O)[C@@H](Cc2c[nH]c3ccccc23)NC1=O` (single isomer, unassigned) had an IC50 max of 240 nM.

Regarding `CC(C)C[C@@H]1NC(=O)[C@@H](C(C)C)NC(=O)[C@H](C)NC(=O)[C@@H](CCC(=O)O)NC(=O)[C@H](Cc2c[nH]c3ccccc23)NC1=O` (single isomer, unassigned), at Endothelin-1 receptor [6], the IC50 max was greater than 100000 nM.

On Endothelin-1 receptor [6], `CC(C)C[C@@H]1NC(=O)[C@@H]([C@H](C)O)NC(=O)[C@H](C)NC(=O)[C@@H](CC(=O)O)NC(=O)[C@@H](Cc2c[nH]c3ccccc23)NC1=O` had an IC50 max of 4200 nM.
